According to ChEMBL document CHEMBL5543124, “Lead Compound Development of SRC-3 Inhibitors with Improved Pharmacokinetic Properties and Anticancer Efficacy” (J Med Chem, 2024):
Active and inactive are the calls of the source. The calls are words filed in the database; no cut-off is given here.

Tests used:
[1] = tested on: MCF7; assay: Cytotoxicity against human MCF7 cells assessed as inhibition of cell growth incubated for 72 hrs by MTT assay; format: functional, cell-based; conditions: MCF7, 72 h
[2] = tested on: PANC-1; assay: Cytotoxicity against human PANC-1 cells assessed as inhibition of cell growth incubated for 72 hrs by MTT assay; format: functional, cell-based; conditions: PANC-1, 72 h
How it was run: (§1)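 Cells seeded and grown to 70–80% confluence, then exposed for 72 h to a titration series (0.2–1000 nM). Viability read by MTT relative to untreated cells, with 6 replicates per concentration. IC50 fitted with a Hill-slope model.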

[3] = tested on: MDA-MB-468; assay: Cytotoxicity against human MDA-MB-468 cells assessed as inhibition of cell growth incubated for 72 hrs by MTT assay; format: functional, cell-based; conditions: MDA-MB-468, 72 h; how it was run: as §1
[4] = tested on: BT-474; assay: Cytotoxicity against human BT-474 cells assessed as inhibition of cell growth incubated for 72 hrs by MTT assay; format: functional, cell-based; conditions: BT-474, 72 h; how it was run: as §1
[5] = tested on: LNCaP; assay: Cytotoxicity against human LNCaP cells assessed as inhibition of cell growth incubated for 72 hrs by MTT assay; format: functional, cell-based; how it was run: as §1
[6] = tested on: LNCaP; assay: Antitumor activity against human LNCaP cells xenografted in SCID mouse assessed as reduction in tumor growth at 10 mg/kg,ip administration measured after 1 week; format: functional, organism-based; conditions: time 1.0 weeks
How it was run: (§2)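 LNCaP cells (1×10^7) injected subcutaneously on both flanks of male SCID mice. From 4 weeks post-inoculation, 10 mg/kg ip daily for 4 weeks or vehicle (n = 10 vs 11). Caliper tumor size measured weekly (length × width²/2); survival endpoint at tumor diameter 3 cm.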

[7] = tested on: LNCaP; assay: Antitumor activity against human LNCaP cells xenografted in SCID mouse assessed as reduction in tumor growth at 10 mg/kg,ip administration measured after 4 weeks; format: functional; parameters: scale not given: the % may be the effect or the level left
How it was run: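 Male SCID mice received 1×10^7 LNCaP cells subcutaneously under the back skin on both sides. Daily i.p. dosing at 10 mg/kg or vehicle began 4 weeks after inoculation and ran for 4 weeks. Tumor length and width were measured weekly, and size was calculated as length × width × width/2.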

[8] = tested on: LNCaP; assay: Antitumor activity against human LNCaP cells xenografted in SCID mouse assessed as increase in mouse survival at 10 mg/kg,ip administration measured after 4 weeks; format: functional, organism-based; how it was run: as §2
[9] = tested on: LNCaP; assay: Antitumor activity against human LNCaP cells xenografted in SCID mouse assessed as reduction in Ki67 expression at 10 mg/kg,ip administration measured after 4 weeks by immunohistochemical analysis; format: functional, organism-based
How it was run: (§3)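 LNCaP subcutaneous xenograft tumors in SCID mice, collected at the end of 4 weeks of 10 mg/kg ip daily dosing or vehicle. IHC for Ki67 and cleaved caspase 3 run on eight tumors from eight mice, at least five fields each; positive cells counted; mean ± SEM reported.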

[10] = tested on: LNCaP; assay: Antitumor activity against human LNCaP cells xenografted in SCID mouse assessed as increase in cleaved caspase-3 expression at 10 mg/kg,ip administration measured after 4 weeks by immunohistochemical analysis; format: functional, organism-based; how it was run: as §3
[11] = tested on: LNCaP; assay: Antitumor activity against human LNCaP cells xenografted in SCID mouse assessed as increase in positive cells of cleaved caspase-3 at 10 mg/kg,ip administration measured after 4 weeks by immunohistochemical analysis; format: functional; how it was run: as §3
[12] = tested on: LNCaP; assay: Antitumor activity against human LNCaP cells xenografted in SCID mouse assessed as reduction in microvascular density at 10 mg/kg,ip administration measured after 4 weeks by immunohistochemical analysis relative to control; format: functional; parameters: scale not given: the % may be the effect or the level left
How it was run: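 LNCaP xenografts were grown subcutaneously on both flanks of male SCID mice and treated i.p. at 10 mg/kg once daily for 4 weeks, starting 4 weeks after inoculation, with a vehicle control. Tumors were collected at the end of treatment for CD31 immunohistochemistry. Microvascular structures were counted in at least five areas per tumor, using eight tumors from eight mice. Data are mean ± SEM.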

[13] = tested on: MDA-PCa-118b; assay: Antitumor activity against patient derived MDA-PCa-118b cells xenografted in SCID mouse assessed as reduction in bone metastasis at 10 mg/kg,ip administration measured after 4 weeks by X-ray imaging analysis; format: functional, organism-based; conditions: Homo sapiens
How it was run: (§4)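 AR-PDX 118b cells (1×10^5) injected via intra-femoral artery in male SCID mice (8–9 weeks). After 2 weeks, 10 mg/kg/day ip or vehicle for 4 weeks (n = 9/group). X-ray imaging every two weeks. At the end, femurs CT-scanned (5 per group) with 3D-reconstruction tumor size, and H&E histology used for tumor/femur area ratio.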

[14] = tested on: MDA-PCa-118b; assay: Antitumor activity against patient derived MDA-PCa-118b cells xenografted in SCID mouse assessed as reduction in bone damage at 10 mg/kg,ip administration measured after 4 weeks by X-ray imaging analysis; format: functional, organism-based; conditions: Homo sapiens; how it was run: as §4
[15] = tested on: MDA-PCa-118b; assay: Antitumor activity against patient derived MDA-PCa-118b cells xenografted in SCID mouse assessed as reduction in tumor burden in femur at 10 mg/kg,ip administration measured after 4 weeks by CT imaging analysis; format: functional, organism-based; conditions: Homo sapiens; how it was run: as §4
[16] = tested on: MDA-PCa-118b; assay: Antitumor activity against patient derived MDA-PCa-118b cells xenografted in SCID mouse assessed as reduction in tumor burden in femur at 10 mg/kg,ip administration measured after 4 weeks by hematoxylin and eosin staining based analysis; format: functional, organism-based; conditions: Homo sapiens; how it was run: as §4
[17] = Antitumor activity against patient derived MDA-PCa-118b cells xenografted in SCID mouse assessed as reduction in femur volume at 10 mg/kg,ip administration measured after 4 weeks by CT imaging analysis; format: functional, Homo sapiens; parameters: scale not given: the % may be the effect or the level left; how it was run: as §4
[18] = Antitumor activity against patient derived MDA-PCa-118b cells xenografted in SCID mouse assessed as reduction in ratio of tumor area to femur area at 10 mg/kg,ip administration measured after 4 weeks by CT imaging analysis; format: functional, Homo sapiens; parameters: scale not given: the % may be the effect or the level left; how it was run: as §4

`C/C(=N\N=c1/[nH]c2cc(F)c(F)cc2n1C)c1ncccn1` showed an IC50 [1] of 3.3 nM, an IC50 [2] of 8 nM and an IC50 [3] of 32 nM. The IC50 [4] was 1 nM, the IC50 [5] was 11 nM and the Activity [6] was “Active”. The Activity [7] was >65%, the Activity [8] was “Active” and the Activity [9] was “Active”. For the same molecule, the Activity [10] was “Active”, the Activity [11] was 10% and the Activity [12] was >50%. The Activity [13] was “Active”, the Activity [14] was “Active” and the Activity [15] was “Active”. For the same molecule, the Activity [16] was “Active”, the Activity [17] was >55% and the Activity [18] was >50%.
